Activity calls are given as the source filed them.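 The calls were made as follows: active = at least 50% inhibition of the target enzyme pPAFAH in mouse brain after oral dosing, with fewer than two other serine hydrolases also hit; inactive = weaker pPAFAH inhibition or two or more other hydrolases hit.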
Assays:
Assay in all cases: in vivo serine hydrolase selectivity, brain membranes – fluorescence, gel-based ABPP, mouse, in vivo study, late-stage follow-up (AID 588823)
Anti-targets = conditions: mouse brain membrane proteome, oral dosing, FP-Rh probe
In short: (§1)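 Material: wild-type mouse brain membrane fraction / Amount: 1 mg/mL membrane protein / Buffer or medium: DPBS / Compound: 50 mg/kg orally in PEG300 / Schedule: 4 h dosing, 30 min probe labelling at 37 °C / Signal: in-gel fluorescence scanning after SDS-PAGE separation / Controls: vehicle-dosed mice high, blank gel background low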

CES1 = conditions: mouse brain membrane proteome, oral dosing, stronger effect = higher value, dose or concentration not given here
In short: as §1

pPAFAH = conditions: mouse brain membrane proteome, oral dosing, stronger effect = higher value, dose or concentration not given here
In short: as §1

Cc1cc(N2CCN(C(=O)Oc3ccc(-c4ccccc4)cn3)CC2)c2ccccc2n1
outcome (Anti-targets): inactive | anti-target count (Anti-targets; number of FP-Rh anti-targets, stronger effect = lower value): 0 | inhibition (CES1): 90% | inhibition (pPAFAH): 95.5%

— PubChem BioAssay AID588823 (The Scripps Research Institute Molecular Screening Center, 2011)
